Assay results as given in ChEMBL document CHEMBL1131438, “Inactivation of O6-alkylguanine-DNA alkyltransferase. 1. Novel O6-(hetarylmethyl)guanines having basic rings in the side chain” (J Med Chem, 1998).

Key:
[1] = In vitro half-life at 37 degree Centigrade in phosphate-buffered saline(PBS; pH =7-7.2); format: ADME
[2] = biological target: T1, Methylated-DNA--protein-cysteine methyltransferase (Homo sapiens, UniProt P16455); assay: O6-Alkylguanine-DNA Alkyltransferase-Inactivating Activity (Concentration of inactivator required to produce 50% reduction in alkyltransferase activity)
T1 sequence (P16455 whole entry): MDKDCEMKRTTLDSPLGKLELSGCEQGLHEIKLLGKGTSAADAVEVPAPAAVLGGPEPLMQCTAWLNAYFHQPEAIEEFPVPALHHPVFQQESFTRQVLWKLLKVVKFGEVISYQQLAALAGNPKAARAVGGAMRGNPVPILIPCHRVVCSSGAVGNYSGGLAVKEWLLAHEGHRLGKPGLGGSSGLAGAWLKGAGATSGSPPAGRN
How it was run: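 Pure recombinant human ATase (50–60 fmol, titrated so ATase is limiting) preincubated 1 h at 37 °C with varying inactivator in 200 µL buffer (50 mM Tris-HCl pH 8.3, 3 mM DTT, 1 mM EDTA, 1 mg/mL BSA) plus 10 µg calf thymus DNA. Then 3H-methylated DNA substrate (4 µg DNA, 100 fmol O6-methylguanine) added, 1 h at 37 °C. After acid hydrolysis, 3H-methylated protein counted by scintillation. Duplicates, experiments repeated several times.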

[3] = biological target: T1, Methylated-DNA--protein-cysteine methyltransferase; assay: O6-Alkylguanine-DNA Alkyltransferase-Inactivating Activity in Raji cells (Concentration of inactivator required to produce 50% reduction in alkyltransferase activity); format: cell-based
How it was run: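 Raji cells in RPMI + 10% horse serum, 10^6/mL, exposed to inactivator or DMSO vehicle for 2 h at 37 °C. Cells washed, sonicated in Tris-DTT-EDTA buffer pH 8.3 with leupeptin, PMSF added, debris spun out. Supernatant ATase measured by transfer of 3H-methyl from O6-methylguanine DNA substrate to protein; activity expressed as % of untreated controls.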

half-life [1] [h]	IC50 [2] [nM]	IC50 [3] [nM]	SMILES
0.38	80	120	NC1=Nc2nc[nH]c2C(OCc2ccco2)N1 (stereo not given)
> 48	430	220	NC1=Nc2nc[nH]c2C(OCc2cccnc2)N1 (stereo not given)
> 48	130	200	NC1=Nc2nc[nH]c2C(OCc2ccncc2)N1 (stereo not given)
> 48	70	70	NC1=Nc2nc[nH]c2C(OCc2cnsc2)N1 (stereo not given)
> 48	200	120	NC1=Nc2nc[nH]c2C(OCc2ccc(Cl)nc2)N1 (stereo not given)
> 48		6000	NC1=Nc2nc[nH]c2C(OCc2ccccn2)N1 (stereo not given)

Continued, molecule first:

SMILES	half-life [1] [h]	IC50 [2] [nM]	IC50 [3] [nM]
Nc1nc(OCc2ccccc2)c2[nH]cnc2n1 [6-O-BENZYLGUANINE]	> 48		
NC1=Nc2nc[nH]c2C(OCc2cnc3c(c2)OCO3)N1 (stereo not given)	> 48	230	90
NC1=Nc2nc[nH]c2C(OCc2cnco2)N1 (stereo not given)	> 48	350	220
Cn1cncc1COC1N=C(N)Nc2[nH]cnc21 (stereo not given)	0.19	8500	21000
NC1=NC(OCc2ccnc(Cl)c2)c2[nH]cnc2N1 (stereo not given)	> 48	40	50
NC1=NC(OCc2cncs2)c2[nH]cnc2N1 (stereo not given)	> 48	33	60
NC1=NC(OCc2ccc[n+]([O-])c2)c2[nH]cnc2N1 (stereo not given)	> 48	1400	5400
NC1=Nc2nc[nH]c2C(OCc2ccc(Br)s2)N1 (stereo not given)	1.95	5	10
NC1=NC(OCc2cccs2)c2[nH]cnc2N1 (stereo not given)	0.67	18	30
NC1=NC(OCc2cncc(Br)c2)c2[nH]cnc2N1 (stereo not given)	> 48	250	200
